Measured values reported in ChEMBL document CHEMBL1124904, “7-Oxabicyclo[2.2.1]heptyl carboxylic acids as thromboxane A2 antagonists: aza omega-chain analogues” (J Med Chem, 1990).
pIC50, pKd: −log10 of the molar value.

How the values were obtained:
Homo sapiens [1] = species on record: Homo sapiens; assay: Evaluated for its specificity by inhibition of PGE-2 and arachidonic acid (substrate) biosynthesis, enzyme source is human platelets.; format: functional
How it was run: (§1)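 Microsomal enzyme preparations from human platelet, bovine seminal vesicles or bovine aorta, given arachidonic acid or PGH2 as substrate. Products measured: TxB2, PGE2 or 6-keto-PGF1α. IC50 reported.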

Cavia porcellus [2] = assay: Evaluated for the percent inhibition of arachidonate-induced hypertension resulting in decreases in blood pressure at 3 min after dosing (0.1 mg/kg iv) in anesthetized guinea pig.; format: functional
How it was run: (§2)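 Anesthetized guinea pig dosed iv with antagonist at 0.1 mg/kg (some at 1.0 mg/kg). Arachidonic acid 0.5 mg/kg iv given as challenge 3 or 60 min later. Airway resistance, dynamic compliance and blood pressure recorded; percent inhibition of each response.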

Bos taurus [3] = species on record: Bos taurus; assay: Evaluated for its specificity by inhibition of 6-keto-PGF1-alpha and arachidonic acid (substrate) biosynthesis, enzyme source is Bovine Aorta; format: functional; how it was run: as §1
Homo sapiens [4] = species on record: Homo sapiens; assay: Evaluated for its specificity to inhibit the aggregation of human platelets induced by Epinephrine(2 degree phase) at concentration of 10 uM; format: functional; details: read-out: I50
How it was run: (§3)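 Human platelet aggregation with agonist ADP 20 μM, collagen 10 or 20 μg/mL, or epinephrine 10 μM (primary and secondary phases scored separately); I50 reported.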

Bos taurus [5] = species on record: Bos taurus; assay: Evaluated for its specificity by inhibition of PGE-2 and arachidonic acid (substrate) biosynthesis, enzyme source is Bovine seminal Vesicles; format: functional; how it was run: as §1
Bos taurus [6] = species on record: Bos taurus; assay: Evaluated for its specificity by inhibition of 6-keto-PGF1-alpha and PGH-2 (substrate) biosynthesis, enzyme source is Bovine Aorta; format: functional; how it was run: as §1
Homo sapiens [7] = species on record: Homo sapiens; assay: Evaluated for its specificity by inhibition of PGE-2 and PGH-2 (substrate) biosynthesis, enzyme source is human platelets.; format: functional; how it was run: as §1
Homo sapiens [8] = species on record: Homo sapiens; assay: Evaluated for its specificity to inhibit the aggregation of human platelets induced by ADP at concentration of 20 uM; format: functional; details: read-out: I50; how it was run: as §3
Rattus norvegicus = species on record: Rattus norvegicus; assay: Evaluated for its potency Rat aorta (RA) strips in the presence of increasing concentrations; format: functional
How it was run: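 Rat aortic strips contracted by U-46,619 in cumulative dose-response curves, repeated with increasing antagonist concentrations; Kb from analysis of the rightward shift.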

Homo sapiens [9] = species on record: Homo sapiens; assay: Evaluated for its specificity by inhibition of TXB2 and arachidonic acid (substrate) biosynthesis, enzyme source is human platelets.; format: functional; details: read-out: I50; how it was run: as §1
Homo sapiens [10] = species on record: Homo sapiens; assay: Evaluated for its specificity to inhibit the aggregation of human platelets induced by Collagen at concentration of 10 ug/mL; format: functional; details: read-out: I50; how it was run: as §3
Homo sapiens [11] = species on record: Homo sapiens; assay: Evaluated for its specificity to inhibit the aggregation of human platelets induced by Epinephrine(1 degree phase) at concentration of 10 uM; format: functional; details: read-out: I50; how it was run: as §3
Homo sapiens [12] = species on record: Homo sapiens; assay: Evaluated for its specificity to inhibit the aggregation of human platelets induced by Collagen at concentration of 20 ug/mL; format: functional; details: read-out: I50; how it was run: as §3
Homo sapiens [13] = species on record: Homo sapiens; assay: Ability to inhibit platelet aggregation of human platelet-rich plasma (PRP) induced by 800 uM of AA-IPA (arachidonic acid); format: functional; details: Homo sapiens, Plasma; read-out: I50
How it was run: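 Human platelet-rich plasma; aggregation triggered by arachidonic acid at 800 μM. Test acids were also checked against ADP (20 μM)-induced aggregation. I50 taken as the concentration inhibiting aggregation.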

Cavia porcellus [14] = assay: Evaluated for the percent inhibition of arachidonate-induced air-way resistance at 60 min after dosing (0.1 mg/kg iv) in anesthetized guinea pig.; format: functional; how it was run: as §2
Cavia porcellus [15] = assay: Evaluated for the percent inhibition of arachidonate-induced hypertension resulting in decreases in blood pressure at 60 min after dosing (0.1 mg/kg iv) in anesthetized guinea pig.; format: functional; how it was run: as §2
Cavia porcellus [16] = species on record: Cavia porcellus; assay: Evaluated for its potency in Guinea pig trachea (GPT) spirals in the presence of increasing concentrations; format: functional; details: Cavia porcellus, Trachea
How it was run: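 Guinea pig tracheal spirals contracted by U-46,619 in cumulative dose-response curves, repeated with increasing antagonist concentrations; Kb from analysis of the rightward shift.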

Cavia porcellus [17] = assay: Evaluated for the percent inhibition of arachidonate-induced dynamic compliance at 3 min after dosing (0.1 mg/kg iv) in anesthetized guinea pig.; format: functional; how it was run: as §2
Homo sapiens [18] = species on record: Homo sapiens; assay: Evaluated for its specificity to inhibit the aggregation of human platelets induced by U-46,619 at concentration of 10 uM; format: functional; details: read-out: I50
How it was run: (§4)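 Human PRP aggregation induced by U-46,619 (11,9-epoxymethano-PGH2, stable PGH2/TxA2 mimic) at 5 or 10 μM; I50 reported. Values are single determinations unless otherwise noted.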

Cavia porcellus [19] = assay: Evaluated for the percent inhibition of arachidonate-induced dynamic compliance at 60 min after dosing (0.1 mg/kg iv) in anesthetized guinea pig.; format: functional; how it was run: as §2
Homo sapiens [20] = species on record: Homo sapiens; assay: Evaluated for its specificity to inhibit the aggregation of human platelets induced by U-46,619 at concentration of 5 uM; format: functional; details: read-out: I50; how it was run: as §4
Homo sapiens [21] = species on record: Homo sapiens; assay: Evaluated for ability to inhibit platelet aggregation of human platelet-rich plasma (PRP) induced by 11.9-epoxymethano-PGH2.; format: functional; details: Homo sapiens, Plasma; read-out: I50; how it was run: as §4
Homo sapiens [22] = species on record: Homo sapiens; assay: Evaluated for its specificity by inhibition of TXB2 and PGH-2 (substrate) biosynthesis, enzyme source is human platelets.; format: functional; how it was run: as §1
Thromboxane A2 receptor = target: T1, Thromboxane A2 receptor (Homo sapiens, UniProt P21731); assay: Binding affinity was determined from the inhibition of [3H]-SQ 29,548 binding to Thromboxane A2 receptor in human platelet membranes.; format: cell membranes
T1 sequence (P21731 whole entry): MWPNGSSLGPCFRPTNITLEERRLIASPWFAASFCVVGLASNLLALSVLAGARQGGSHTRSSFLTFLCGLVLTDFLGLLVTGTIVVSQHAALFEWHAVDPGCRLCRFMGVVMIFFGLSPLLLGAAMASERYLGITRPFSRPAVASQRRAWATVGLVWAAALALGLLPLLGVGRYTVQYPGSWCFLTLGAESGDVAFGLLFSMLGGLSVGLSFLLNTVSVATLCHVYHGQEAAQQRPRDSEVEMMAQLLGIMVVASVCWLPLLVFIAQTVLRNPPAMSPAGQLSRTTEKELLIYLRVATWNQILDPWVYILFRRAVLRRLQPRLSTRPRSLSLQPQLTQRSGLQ
How it was run: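 Radioligand binding to human platelet membranes with [5,6-3H2]-SQ 29,548 as tracer; Kd derived from inhibition of specific binding.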

Cavia porcellus [23] = assay: Evaluated for the percent inhibition of arachidonate-induced air-way resistance at 3 min after dosing (0.1 mg/kg iv) in anesthetized guinea pig.; format: functional; how it was run: as §2

CCCCCCCC(=O)NCC(=O)NCC1C2CCC(O2)C1C/C=C/CCCC(=O)O (single isomer, unassigned; (-))
pIC50 (Homo sapiens [1]): < 3.00 | Inhibition (Cavia porcellus [2]): 195% | pIC50 (Bos taurus [3]): < 3.00 | pIC50 (Homo sapiens [4]): 7.40 | pIC50 (Bos taurus [5]): < 3.00 | pIC50 (Bos taurus [6]): < 3.00 | pIC50 (Homo sapiens [7]): < 3.00 | pIC50 (Homo sapiens [8]): < 3.00 | Kb (Rattus norvegicus): 0.0088 µM | pIC50 (Homo sapiens [9]): < 3.00 | pIC50 (Homo sapiens [10]): 6.72 | pIC50 (Homo sapiens [11]): < 3.00 | pIC50 (Homo sapiens [12]): 6.25 | pIC50 (Homo sapiens [13]): 6.74 | Inhibition (Cavia porcellus [14]): 23% | Inhibition (Cavia porcellus [15]): 90% | Kb (Cavia porcellus [16]): 0.003 µM | Inhibition (Cavia porcellus [17]): 86% | pIC50 (Homo sapiens [18]): 6.62 | Inhibition (Cavia porcellus [19]): 22% | pIC50 (Homo sapiens [20]): 6.66 | pIC50 (Homo sapiens [21]): 6.62 | pIC50 (Homo sapiens [22]): < 3.00 | pKd (Thromboxane A2 receptor): 7.30 | Inhibition (Cavia porcellus [23]): 96%
